Source: ChEMBL document CHEMBL5532704, “Exploiting thiol-functionalized benzosiloxaboroles for achieving diverse substitution patterns - synthesis, characterization and biological evaluation of promising antibacterial agents” (RSC Med Chem, 2024)

What was measured:
Enterococcus faecium [1] = test: Antibacterial activity against Enterococcus faecium ATCC 6057 assessed as diameter of inhibition zone by CLSI based disc-diffusion method; assay type: functional
How it was run: (§1)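 Strains were stored at −80 °C, then subcultured twice on tryptic soy agar for 24–48 h at 30 °C before the disc-diffusion test. The result was recorded as the inhibition-zone diameter.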

Enterococcus faecalis = test: Antibacterial activity against Enterococcus faecalis ATCC 29212 assessed as diameter of inhibition zone by CLSI based disc-diffusion method; assay type: functional; how it was run: as §1
Enterococcus faecium [2] = test: Antibacterial activity against Enterococcus faecium ATCC 6057 assessed as inhibition of microbial growth by broth-microdilution method; assay type: functional
How it was run: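 Stocks were kept at −80 °C and subcultured twice on tryptic soy agar (24–48 h, 30 °C). MIC came from CLSI broth microdilution in Mueller–Hinton II broth, using agents dissolved in DMSO. The top tested concentration was lowered to 200, 100 or 50 µg mL⁻¹ for agents that precipitated in the medium above those levels.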

Staphylococcus aureus [3] = test: Antibacterial activity against methicillin-resistant Staphylococcus aureus ATCC 43300 assessed as diameter of inhibition zone by CLSI based disc-diffusion method; assay type: functional
How it was run: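 Disc-diffusion on standard strain subcultured twice on tryptic soy agar (24–48 h, 30 °C) after storage at −80 °C; inhibition zone diameter read; linezolid disc (0.03 mg) as reference.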

Bacillus subtilis = test: Antibacterial activity against Bacillus subtilis ATCC 6633 assessed as diameter of inhibition zone by CLSI based disc-diffusion method; assay type: functional; how it was run: as §1
Staphylococcus aureus [4] = test: Bactericidal activity against methicillin-resistant Staphylococcus aureus NMI 1712 K assessed as inhibition of microbial growth by CLSI based microdilution method; assay type: functional
[5] = Selectivity ratio of IC50 for cytotoxicity against human MRC5 cells assessed as inhibition of cell growth to MIC for antibacterial activity against methicillin-resistant Staphylococcus aureus ATCC 43300 assessed as inhibition of microbial growth; assay type: toxicity, cell-based
[6] = Selectivity ratio of IC50 for cytotoxicity against human MRC5 cells assessed as inhibition of cell growth to MIC for antibacterial activity against methicillin-resistant Staphylococcus aureus NMI 664 K assessed as inhibition of microbial growth by broth-microdilution method; assay type: toxicity, cell-based
[7] = Selectivity ratio of IC50 for cytotoxicity against human MRC5 cells assessed as inhibition of cell growth to MIC for antibacterial activity against methicillin-resistant Staphylococcus aureus NMI 1712 K assessed as inhibition of microbial growth by broth-microdilution method; assay type: toxicity, cell-based
[8] = Selectivity ratio of IC50 for cytotoxicity against human MRC5 cells assessed as inhibition of cell growth to MIC for antibacterial activity against methicillin-resistant Staphylococcus aureus NMI 1991 K assessed as inhibition of microbial growth by broth-microdilution method; assay type: toxicity, cell-based
[9] = Selectivity ratio of IC50 for cytotoxicity against human MRC5 cells assessed as inhibition of cell growth to MIC for antibacterial activity against methicillin-resistant Staphylococcus aureus NMI 1576 K assessed as inhibition of microbial growth by broth-microdilution method; assay type: toxicity, cell-based
[10] = Selectivity ratio of IC50 for cytotoxicity against human MRC5 cells assessed as inhibition of cell growth to MIC for antibacterial activity against methicillin-resistant Staphylococcus aureus NMI 2541 K assessed as inhibition of microbial growth by broth-microdilution method; assay type: toxicity, cell-based
Klebsiella pneumoniae = test: Antibacterial activity against Klebsiella pneumoniae ATCC 13883 assessed as inhibition of cell growth by broth-microdilution method; assay type: functional
How it was run: (§2)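 Strains were held at −80 °C and subcultured twice on tryptic soy agar for 24–48 h at 30 °C. MIC was read by CLSI broth microdilution in Mueller–Hinton II broth, with and without the efflux-pump inhibitor PAβN (20 µg mL⁻¹). Both sets contained 1 mM MgSO₄. A ≥4-fold MIC drop with PAβN was taken as significant.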

Burkholderia cepacia = test: Antibacterial activity against Burkholderia cepacia ATCC 25416 assessed as inhibition of cell growth by broth-microdilution method; assay type: functional
Serratia marcescens = test: Antibacterial activity against Serratia marcescens ATCC 13880 assessed as inhibition of cell growth by broth-microdilution method; assay type: functional; how it was run: as §2
[11] = system: Stenotrophomonas maltophilia; test: Antibacterial activity against Stenotrophomonas maltophilia ATCC 13637 assessed as inhibition of cell growth by broth-microdilution method; assay type: functional; how it was run: as §2
[12] = system: Stenotrophomonas maltophilia; test: Antibacterial activity against Stenotrophomonas maltophilia ATCC 12714 assessed as inhibition of cell growth by broth-microdilution method; assay type: functional; how it was run: as §2
Proteus mirabilis = test: Antibacterial activity against Proteus mirabilis ATCC 12453 assessed as inhibition of cell growth by broth-microdilution method; assay type: functional; how it was run: as §2
Acinetobacter baumannii = test: Antibacterial activity against Acinetobacter baumannii ATCC 19606 assessed as inhibition of cell growth by broth-microdilution method; assay type: functional; how it was run: as §2
Escherichia coli = test: Antibacterial activity against Escherichia coli ATCC 25922 assessed as inhibition of cell growth by broth-microdilution method; assay type: functional; how it was run: as §2
Enterobacter cloacae = test: Antibacterial activity against Enterobacter cloacae DSM 6234 assessed as inhibition of cell growth by broth-microdilution method; assay type: functional; how it was run: as §2
Pseudomonas aeruginosa = test: Antibacterial activity against Pseudomonas aeruginosa ATCC […] assessed as inhibition of cell growth by broth-microdilution method; assay type: functional; how it was run: as §2
Staphylococcus aureus [13] = test: Bactericidal activity against methicillin-resistant Staphylococcus aureus NMI 2541 K assessed as inhibition of microbial growth by CLSI based microdilution method; assay type: functional
[14] = system: Staphylococcus epidermidis; test: Antibacterial activity against Staphylococcus epidermidis ATCC 12228 assessed as diameter of inhibition zone by CLSI based disc-diffusion method; assay type: functional; how it was run: as §1

CC(=O)CCSc1c(F)cc2c(c1F)[Si](C)(C)OB2O
diameter of the inhibition zone (DIZ) (Enterococcus faecium [1]): 21 mm | diameter of the inhibition zone (DIZ) (Enterococcus faecalis): 19 mm | MIC (Enterococcus faecium [2]): 12.5 µg/mL | diameter of the inhibition zone (DIZ) (Staphylococcus aureus [3]): 19 mm

C[Si]1(C)OB(O)c2cc(F)c(SCCC#N)c(F)c21
diameter of the inhibition zone (DIZ) (Bacillus subtilis): 23 mm | MBC (Staphylococcus aureus [4]): 12.5 µg/mL | selectivity ratio [5]: 11.2 | selectivity ratio [6]: 11.2 | selectivity ratio [7]: 11.2 | selectivity ratio [8]: 11.2 | diameter of the inhibition zone (DIZ) (Staphylococcus aureus [3]): 19 mm | selectivity ratio [9]: 11.2 | selectivity ratio [10]: 11.2

C[Si]1(C)OB(O)c2cc(F)c(SC3CC(=O)NC3=O)c(F)c21 (stereo not drawn)
MIC (Klebsiella pneumoniae): > 25 µg/mL | diameter of the inhibition zone (DIZ) (Bacillus subtilis): 27 mm | MIC (Burkholderia cepacia): > 25 µg/mL | MIC (Serratia marcescens): > 25 µg/mL | MIC [11]: > 25 µg/mL | selectivity ratio [5]: 13.4 | selectivity ratio [6]: 13.4 | MIC [12]: > 25 µg/mL | MIC (Proteus mirabilis): > 25 µg/mL | MIC (Acinetobacter baumannii): > 25 µg/mL | MIC (Escherichia coli): > 25 µg/mL | selectivity ratio [7]: 13.4 | selectivity ratio [8]: 13.4 | diameter of the inhibition zone (DIZ) (Staphylococcus aureus [3]): 23 mm | MIC (Enterobacter cloacae): > 25 µg/mL | selectivity ratio [9]: 26.8 | selectivity ratio [10]: 13.4 | MIC (Pseudomonas aeruginosa): > 25 µg/mL

CCOP(=O)(OCC)Sc1c(F)cc2c(c1F)[Si](C)(C)OB2O
diameter of the inhibition zone (DIZ) (Bacillus subtilis): 24 mm | MBC (Staphylococcus aureus [13]): > 12.5 µg/mL | diameter of the inhibition zone (DIZ) [14]: 20 mm | diameter of the inhibition zone (DIZ) (Enterococcus faecium [1]): 11 mm | diameter of the inhibition zone (DIZ) (Enterococcus faecalis): 11 mm | selectivity ratio [5]: > 32 | selectivity ratio [6]: > 32 | selectivity ratio [7]: > 32 | selectivity ratio [8]: > 32 | diameter of the inhibition zone (DIZ) (Staphylococcus aureus [3]): 27 mm | selectivity ratio [9]: > 32 | selectivity ratio [10]: > 32
